Hits are enriched below; roughly 3.4% of the tested compounds scored in any of these assays.
Runt-SMMHC FRET = Runt domain-CBFb-SMMHC interaction inhibition; Q01196+Q13951; Cerulean-Runt/Venus-CBFb-SMMHC FRET ratio 530/480, 1 h; inhibition, % at 20 µM; hit rate 0.74% among 220,000; AID 1434;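 active = mean inhibition across duplicate retests at 20 µM reaching about 50%, limit read from the data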;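 note: inhibitors lower the FRET ratio by blocking Runt binding to CBFb-SMMHC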
PHOSPHO1 inh = PHOSPHO1 (human) inhibition | recombinant PHOSPHO1, absorbance phosphatase assay | inhibition, % at 13.3 µM | hit rate 1.1% among 290,000 | AID 1565; in the data active = inhibition above about 60%
HMGR II inh = inhibitors of class II HMG-CoA reductase from Enterococcus faecalis. inhibition, % at 10 µM. hit rate 0.41% among 190,000. purified E. faecalis HMGR, NADPH absorbance 340 nm kinetic;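 active = inhibition above a set limit, the median over all tested compounds plus 3 SD, cut at about 9.5% in these data; inconclusive = no clear call, values can overlap the other calls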;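 note: enzyme runs in reverse so mevalonate oxidation gives rising NADPH absorbance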
Wee1 stabilizer = inhibitors of human Wee1 degradation. P30291. HeLa Luc-Wee1K328M stability, luciferase luminescence; 100% = proteasome inhibitor MG132 effect. reporter increase, % at 5 µM. hit rate 1.2% among 220,000;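 active = activation above the mean of all tested compounds plus 3 SD, set per screening run, cut at about 8.8% in these data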;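 note: cells exposed to compound for 20 h before luminescence read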
Target sequence (P30291 whole entry K328M): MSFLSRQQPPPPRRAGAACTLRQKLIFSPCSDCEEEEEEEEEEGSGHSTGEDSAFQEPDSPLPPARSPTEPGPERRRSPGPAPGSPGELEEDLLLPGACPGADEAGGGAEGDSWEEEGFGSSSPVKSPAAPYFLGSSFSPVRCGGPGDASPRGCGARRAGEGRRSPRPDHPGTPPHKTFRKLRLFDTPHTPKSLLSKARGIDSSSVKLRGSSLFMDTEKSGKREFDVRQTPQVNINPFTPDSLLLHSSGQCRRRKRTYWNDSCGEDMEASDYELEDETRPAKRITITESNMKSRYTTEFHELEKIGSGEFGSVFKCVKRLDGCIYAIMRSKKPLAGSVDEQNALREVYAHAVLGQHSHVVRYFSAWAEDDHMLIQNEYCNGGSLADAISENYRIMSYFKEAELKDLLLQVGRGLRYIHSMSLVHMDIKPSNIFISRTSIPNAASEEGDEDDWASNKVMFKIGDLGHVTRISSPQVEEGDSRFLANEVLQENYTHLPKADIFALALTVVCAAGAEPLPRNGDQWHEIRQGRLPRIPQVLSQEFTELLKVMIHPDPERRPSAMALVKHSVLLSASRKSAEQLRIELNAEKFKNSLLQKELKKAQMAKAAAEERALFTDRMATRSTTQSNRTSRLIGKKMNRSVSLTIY
Runt-CBFb FRET = blocks binding of human RUNX1 Runt domain to CBFb; inhibition, % at 20 µM; AID 1496; Q01196+Q13951; hit rate 0.46% among 220,000; Cerulean-Runt/Venus-CBFb FRET ratio 530/480, 1 h;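 active = inhibition over about 50% at 20 µM in the single-dose screen, limit read from the data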
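Measured by: fluorescence energy transfer, 422 nm excitation, 530/480 nm emission; Assay system: Cerulean-Runt domain; Medium: Tris pH 7.5 buffer with BSA; Measure: loss of energy transfer signal; Controls: 5 µM unlabeled CBFb as full-inhibition high control; Incubation: protein complex preformed 1 h, compound exposure 1 h, room temperature, dark.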
RanGTP-Imp inh = disruptors of Ran-importin-beta complex formation – biochemical, FRET, CFP-Ran, YFP-importin-beta, homogeneous, primary screen. inhibition, % (concentration not given with the values). AID 2216. cell-free CFP-Ran/YFP-importin-beta FRET ratio. hit rate 1.1% among 300,000;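 active = more than half of the replicate wells show a fall in the fluorescence ratio signal beyond about 16%, limit read from the data, passing the limit was not always enough; inconclusive = exactly half of the replicate wells pass the set limit; inactive = fewer than half of replicates pass the limit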
Runt-CBFb TRFRET = inhibitors of human RUNX1 Runt domain binding to CBFb; shares compounds with Runt-CBFb FRET; TR-FRET RUNX1 Runt domain-CBFb binding; inhibition, % at 20 µM; hit rate 20% among 480; AID 1502; in the data active = inhibition above about 40%
YIC FRET counter = counter-screen for RanGTP-importin-beta inhibitors: YIC FRET probe; hit rate 40% among 1,000; AID 435026; shares compounds with RanGTP-Imp inh; IC50, µM; Purified YIC probe, intramolecular FRET ratio YFP/CFP;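 active = fitted half-maximal inhibitory concentration no more than tenfold above the top dose tested; inconclusive = flat fit with 30 to 70% activity, or poor fit; inactive = half-maximal concentration beyond tenfold above the top dose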
Numbers stand for hits; 0 = inactive; ? = inconclusive; - = no result given.

SMILES	Runt-SMMHC FRET	PHOSPHO1 inh	HMGR II inh	Wee1 stabilizer	Runt-CBFb FRET	RanGTP-Imp inh	YIC FRET counter	others
Cc1ccc(S(=O)(=O)N2CCC(=O)N(C(COC(=O)Nc3ccccc3)Cc3ccccc3)CC2)cc1 (centres undefined)	0	0	0	0	0	0	-
CC(=O)[C@@H]1[C@@H](C)N(Cc2ccccc2)C(=O)N[C@H]1c1cccc(C(F)(F)F)c1	0	0	-	-	0	20	0
CCc1ccc(S(=O)(=O)Nc2ccc(-c3nc4cccnc4s3)cc2)s1	148	0	0	0	80	40	9.7	Runt-CBFb TRFRET=0
Cc1ccccc1-n1c(=O)cc(N2CCC3(CC2)OCCO3)[nH]c1=O	0	0	0	0	0	33	0
CN(CCOc1ccccc1)CC(=O)Nc1ccc(Cl)cc1[N+](=O)[O-]	0	0	0	0	0	35	0
CN1/C(=C\C(=O)c2cccs2)Sc2ccccc21	93.9	0	0	0	52.5	?	-	Runt-CBFb TRFRET=0
CCc1cc(-c2n[nH]c(=S)n2CC)cs1	0	0	0	0	0	?	-
CCCCn1c(NC(=O)c2ccc(Br)o2)c(S(=O)(=O)c2ccccc2)c2nc3ccccc3nc21	136	0	0	0	64	25	4.9	Runt-CBFb TRFRET=0
CCOc1ccc(S(=O)(=O)NCc2ccccn2)c(C)c1C	-	-	-	-	-	0	-
CCN1C(=O)c2ccc(C(=O)NCc3ccco3)cc2C1=O	-	0	-	-	-	0	-
CC(=O)N1CCc2c(sc(NC(=O)c3ccc4c(c3)OCCO4)c2C#N)C1	90	0	0	0	65	39	52	Runt-CBFb TRFRET=0
CC(C)OCCCn1c(=S)[nH]c2ccc(N3CCOCC3)cc2c1=O	0	0	0	0	0	0	-
COc1ccc(-c2c(C)c3ccc(O)cc3oc2=O)cc1OC	-	0	-	-	-	20	34
CCc1ccc(-c2csc3[n+]2CCN3C(C)=O)cc1	0	0	0	0	0	0	-
COc1ccc(NC(=O)Cn2c(=O)sc3ccccc32)cc1	0	0	0	0	0	0	-
CCOC(=O)Cc1csc(NC(=O)Nc2ccc(Cl)cc2)n1	0	0	-	0	0	0	-
Cc1nc2ccccc2n1CC(=O)N1CC(=O)Nc2ccccc21	0	0	0	0	0	18	0
COc1ccc(N2C(=O)CC(C#N)=C2N)cc1	0	0	0	0	0	18	0
Cc1ccc2nc(N3CCN(C(=O)c4ccc(F)cc4)CC3)c(C#N)cc2c1	-	-	-	-	-	22	25
COc1cccc(-c2cc(C(=O)NC3CC3)c3ccccc3n2)c1	-	0	-	-	-	19	0
CCc1c(C)c2cc(Cl)c(O)c(CN3CCCCC3)c2oc1=O	156	0	0	0	85	22	26	Runt-CBFb TRFRET=0
O=C(NCC1COCCO1)c1cc(COc2ccc(F)cc2F)on1 (centres undefined)	-	0	-	-	-	0	-
CCN1C2=C(C(=O)CCC2)C(c2ccc(O)c(Br)c2)C2=C1CCCC2=O	122	0	0	0	54	35	8.4	Runt-CBFb TRFRET=0
CCN1CCc2nc(NC(=O)CC(c3ccccc3)c3ccccc3)sc2C1	60	0	0	0	0	31	16
CCOc1ccc(Nc2c3ccccc3nc3ccccc23)cc1	0	0	-	0	60	54	0	Runt-CBFb TRFRET=41
SMILES	Runt-SMMHC FRET	PHOSPHO1 inh	HMGR II inh	Wee1 stabilizer	Runt-CBFb FRET	RanGTP-Imp inh	YIC FRET counter	others
CCc1cc(C(=O)COc2ccc(F)cc2)c(O)cc1O	0	0	0	0	0	0	-
Cc1ccc(/C=C2/C(=O)c3ccc(C(=O)O)cc3C2=O)o1	0	0	0	0	0	19	0
CC(CC(F)(F)F)N1CCC(n2nccc2NC(=O)CCOc2ccccc2)CC1 (centres undefined)	-	0	-	-	-	27	0
O=C(NN=C(Cc1ccccc1)Cc1ccccc1)c1ccccc1F	0	0	0	0	0	?	-
COC(=O)C1CC(=O)N(c2ccc(C)cc2)C1 (centres undefined)	0	0	0	0	0	0	-
C=CCn1c(N)c(C(=O)OCCC)c2nc3ccccc3nc21	119	0	0	0	69	21	0	Runt-CBFb TRFRET=0
COc1ccc(Nc2cc(C)nc(N)n2)cc1	0	0	-	0	0	0	-
CC1=C(C(=O)OCC2CCCO2)C(c2ccccc2OC(C)C)C2=C(CC(c3ccco3)CC2=O)N1 (centres undefined)	103	0	0	0	0	28	6.9
CC(C)Nc1c([N+](=O)[O-])c(=O)oc2ccccc12	0	0	0	0	0	0	-
Cc1nn(C)c(C(=O)NNC(=S)Nc2ccc(F)cc2)c1[N+](=O)[O-]	0	0	0	0	0	0	-
O=C(c1ccco1)c1cc2c(ccc3ccccc32)oc1=O	0	0	0	0	0	24	21
CCc1ccc(NC(=O)CC2NCCNC2=O)cc1 (centres undefined)	0	0	0	0	0	0	-
CNC(=S)Nc1ccc(C(N)=O)cc1	0	0	0	0	0	27	0
CN(C)S(=O)(=O)c1ccc(N2CCCC2)c(C(=O)Nc2ccccc2Br)c1	-	-	-	-	-	0	-
C/C(N)=C(/C#N)C(=O)CSc1nnc(C)n1-c1ccccc1	0	0	0	0	0	0	-
O=C(c1cc2ccccc2oc1=O)N(c1ccccc1)C1C=CS(=O)(=O)C1 (centres undefined)	0	0	0	0	0	0	-
COCCN1C=C(C(=O)OC)C(c2cc(Br)c(OC)c(OC)c2)C(C(=O)OC)=C1	142	0	0	0	73	20	31	Runt-CBFb TRFRET=0
CCn1c(=O)c2ccccc2n(CC(=O)NCCC2=CCCCC2)c1=O	-	0	-	-	-	?	-
Cc1cccc(-c2nnc(NC(=O)c3ccc(N4C(=O)CCC4=O)cc3)s2)c1	0	0	0	0	0	17	0
COc1cc(/C=C(\C#N)c2nc3ccccc3[nH]2)cc(Br)c1OCc1ccccc1	0	0	0	0	0	0	-
COCCCNC(=O)/C(C#N)=C/c1c(N2CCN(c3ccccc3)CC2)nc2ccccn2c1=O	-	0	-	-	-	26	29
COCCn1c(-c2ccc(SC)cc2)nc2c1c(=O)[nH]c(=O)n2CC(C)C	-	0	-	-	-	0	-
COC(=O)Cn1cc(S(=O)(=O)NCc2ccc(C)cc2)c2cc([N+](=O)[O-])ccc21	-	0	-	-	-	0	-
O=C(O)c1ccccc1C(=O)c1ccc(-c2ccccc2)cc1	-	0	-	-	-	0	-
Oc1ccc(/C=N/Nc2ccc3ccccc3c2)c(O)c1	0	0	0	0	0	16	0
Oc1c(C=Nc2ccccc2)sc2ccccc12	-	0	0	0	-	16	7.6
O=C(NCc1ccc(F)cc1)C1CC(=O)N(C2CCCCCCC2)C1 (centres undefined)	-	0	-	-	-	0	-
CCOCCCNC(=O)/C(C#N)=C/c1cc(Br)c(O)c(Br)c1	116	0	-	0	68	38	15	Runt-CBFb TRFRET=0

High-throughput results (PubChem)
